The record followed here is ChEMBL document CHEMBL4359864, “The synthesis and in vitro biological evaluation of novel fluorinated tetrahydrobenzo[j]phenanthridine-7,12-diones against Mycobacterium tuberculosis” (Eur J Med Chem, 2019).

Each structure is given as a SMILES string. pIC50: −log10 of the molar value. Converted amounts (≈) assume the structure as drawn.

The test system of one data set is Staphylococcus aureus. As to the kind of experiment: Antibacterial activity against Staphylococcus aureus ATCC 6538 incubated for 24 hrs by resazurin dye based fluorimetric assay. Type of data set: functional, organism-based. The note with it: ATCC 6538, 24 h. In short, it runs like this: (§1)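 Resazurin microtiter assay: compounds from 10 mM DMSO stock, twofold serial dilutions from 64 µM final in growth medium, in triplicate. Inoculum from frozen glycerol stocks. Exposure 24 h, or 7 days for Mtb H37Ra (7H9 + 0.5% glycerol + 10% OADC). Then 0.01% resazurin was added and plates were incubated at 37°C until pink. Fluorescence read at ex 550/em 590 nm; mean of triplicates.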

A further data set relates to Streptococcus pneumoniae. As to the kind of experiment: Antibacterial activity against Streptococcus pneumoniae ATCC BAA-334 incubated for 24 hrs by resazurin dye based fluorimetric assay. Type of data set: functional, organism-based. The following applies: ATCC BAA-334, 24 h. In short, it runs like this: as §1
(Alamar Blue is a resazurin reagent that responds to reducing activity.)

Another data set deals with Enterococcus faecium. The experiment in a line: Antibacterial activity against Enterococcus faecium ATCC 19434 incubated for 24 hrs by resazurin dye based fluorimetric assay. It counts as functional, organism-based. The following applies: ATCC 19434, 24 h. In short, it runs like this:
as §1

A further data set has as its system Escherichia coli. As to the kind of experiment: Antibacterial activity against Escherichia coli ATCC 8739 incubated for 24 hrs by resazurin dye based fluorimetric assay. The note with it: ATCC 8739, ATCC 8739, 24 h. Type of data set: functional, organism-based. A digest of the protocol:
as §1

Another data set has as its system Pseudomonas aeruginosa. As to the kind of experiment: Antibacterial activity against Pseudomonas aeruginosa ATCC 9027 incubated for 24 hrs by resazurin dye based fluorimetric assay. It counts as functional, organism-based. The following applies: ATCC 9027, 24 h. A digest of the protocol: as §1
The test system of the next data set is Klebsiella pneumoniae. The experiment in a line: Antibacterial activity against Klebsiella pneumoniae ATCC 13883 incubated for 24 hrs by resazurin dye based fluorimetric assay. Type of data set: functional, organism-based. The following applies: ATCC 13883, 24 h. A digest of the protocol: as §1
In data set [1] the test system is Mycobacterium tuberculosis. As to the kind of experiment: Antibacterial activity against Mycobacterium tuberculosis H37Ra ATCC 25177 incubated for 7 days by resazurin dye based fluorimetric assay. Type of data set: functional, organism-based. The following applies: H37Ra ATCC 25177, 168 h. A digest of the protocol: as §1
Data set [2] deals with Mycobacterium tuberculosis. As to the kind of experiment: Antimycobacterial activity against Mycobacterium tuberculosis H37Ra lux incubated for 7 days by luminometric assay. It counts as functional, organism-based. The note with it: 168 h. A digest of the protocol:
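Twofold serial dilutions in 7H9/OADC/glycerol, in triplicate, inoculated with a suspension of 10.000 RLU per mL. After 7 days, n-decanal (1% v/v in ethanol) was added and luminescence read. IC50 and MIC (90% growth reduction) were derived from the mean of triplicates.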

A short description of data set [3]: Cytotoxicity against mouse J774A.1 cells assessed as reduction in cell viability incubated for 24 hrs by neutral red uptake assay. Type of data set: cell-based, J774.A1. In short, it runs like this: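 J774A.1 cells in DMEM + 10% iFCS, 37°C, 5% CO2, seeded at 40.000 cells/well and left overnight. Twofold dilutions from 128 µM final; 24 h exposure. Neutral red uptake for 3 h, dye extracted with 1:1 ethanol/acetic acid, OD read at 530 nm (reference 620 nm). CC50 = 50% reduction in uptake; mean of triplicates.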

A further data set concerns Mycobacterium marinum. The experiment in a line: Antimycobacterial activity against Mycobacterium marinum NCTC 2275 by resazurin dye based fluorimetric assay. Type of data set: functional, organism-based. A digest of the protocol:
(§2)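 Resazurin microtiter method as for the bacterial panel. Mycobacteria grown in 7H9 with 10% OADC and 0.5% glycerol; for BCG, 0.05% Tween 80 replaced the glycerol. Cultures were sonicated and needle-passed to single cells. Incubation at 37°C, or 32°C for M. marinum. Fluorescence read at ex 550/em 590 nm; mean of triplicates.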

Data set [4] is described as follows: Antimycobacterial activity against Mycobacterium avium subsp. avium ATCC 25291 by resazurin dye based fluorimetric assay. Type of data set: functional. In short, it runs like this: as §2
In data set [5] the target is T1, CYP450 (Homo sapiens, UniProt P04798+P05177+P05181+P08684+P10632+P10635+P11509+P11712+P13584+P20813+P20815+P20853+P24462+P24903+P33260+P33261+P51589+P78329+P98187+Q02928+Q08477+Q16678+Q16696+Q5TCH4+Q6VVX0+Q7Z449+Q8TAV3+Q96SQ9+Q9HB55). As to the kind of experiment: Microsomal stability in human liver microsomes assessed as CYP450-mediated metabolism by measuring compound remaining at 5 uM and measured for 15 mins in presence of NADPH by UPLC-MS/MS analysis (reference value: 100%). The following applies: read-out: Stability. Type of data set: ADME. A digest of the protocol:
(§3)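 Compound at 5 µM with 0.5 mg/mL liver microsomes in PBS. Phase I was started with 1 mM NADPH; phase II used 2 mM UDPGA. Diclofenac served as reference. Samples taken at 0, 15, 30 and 60 min were quenched in ice-cold acetonitrile, centrifuged at 4°C and analysed by LC-MS. Mean of at least two replicates ± SD.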
For orientation: Liver microsomes are vesicles of endoplasmic reticulum, rich in cytochrome P450 enzymes.

In data set [6] the target is T1, CYP450. The experiment in a line: Microsomal stability in human liver microsomes assessed as CYP450-mediated metabolism by measuring compound remaining at 5 uM and measured for 30 mins in presence of NADPH by UPLC-MS/MS analysis (reference value: 100%). It counts as ADME. The following applies: read-out: Stability. In short, it runs like this:
as §3

For data set [7], the target named is T1, CYP450. The experiment in a line: Microsomal stability in human liver microsomes assessed as CYP450-mediated metabolism by measuring compound remaining at 5 uM and measured for 60 mins in presence of NADPH by UPLC-MS/MS analysis (reference value: 100%). Type of data set: ADME. The note with it: read-out: Stability. In short, it runs like this: as §3
Data set [8] deals with T2, UGT (Homo sapiens, UniProt O60656+O75310+O75795+P06133+P0DTE4+P0DTE5+P16662+P19224+P22309+P22310+P35503+P35504+P36537+P54855+Q6UWM9+Q9BY64+Q9HAW7+Q9HAW8+Q9HAW9). As to the kind of experiment: Microsomal stability in human liver microsomes assessed as UGT-mediated metabolism by measuring compound remaining at 5 uM and measured for 15 mins in presence of UDPGA by UPLC-MS/MS analysis (reference value: 100%). It counts as ADME. The note with it: read-out: Stability. A digest of the protocol:
as §3

Data set [9] deals with T2, UGT. As to the kind of experiment: Microsomal stability in human liver microsomes assessed as UGT-mediated metabolism by measuring compound remaining at 5 uM and measured for 30 mins in presence of UDPGA by UPLC-MS/MS analysis (reference value: 100%). Type of data set: ADME. The following applies: read-out: Stability. A digest of the protocol:
as §3

For data set [10], the target named is T2, UGT. The experiment in a line: Microsomal stability in human liver microsomes assessed as UGT-mediated metabolism by measuring compound remaining at 5 uM and measured for 60 mins in presence of UDPGA by UPLC-MS/MS analysis (reference value: 100%). It counts as ADME. The following applies: read-out: Stability. In short, it runs like this: as §3
For data set [11], the system named is CYP450. The experiment in a line: Microsomal stability in mouse liver microsomes assessed as CYP450-mediated metabolism by measuring compound remaining at 5 uM and measured for 15 mins in presence of NADPH by UPLC-MS/MS analysis (reference value: 100%). The note with it: read-out: Stability. Type of data set: ADME. A digest of the protocol:
as §3

In data set [12] the test system is CYP450. The experiment in a line: Microsomal stability in mouse liver microsomes assessed as CYP450-mediated metabolism by measuring compound remaining at 5 uM and measured for 30 mins in presence of NADPH by UPLC-MS/MS analysis (reference value: 100%). The note with it: read-out: Stability. Type of data set: ADME. In short, it runs like this:
as §3

Data set [13] has as its system CYP450. As to the kind of experiment: Microsomal stability in mouse liver microsomes assessed as CYP450-mediated metabolism by measuring compound remaining at 5 uM and measured for 60 mins in presence of NADPH by UPLC-MS/MS analysis (reference value: 100%). The note with it: read-out: Stability. It counts as ADME. A digest of the protocol:
as §3

Data set [14] deals with UGT. The experiment in a line: Microsomal stability in mouse liver microsomes assessed as UGT-mediated metabolism by measuring compound remaining at 5 uM and measured for 15 mins in presence of UDPGA by UPLC-MS/MS analysis (reference value: 100%). It counts as ADME. The note with it: read-out: Stability. In short, it runs like this: as §3
Data set [15] deals with UGT. As to the kind of experiment: Microsomal stability in mouse liver microsomes assessed as UGT-mediated metabolism by measuring compound remaining at 5 uM and measured for 30 mins in presence of UDPGA by UPLC-MS/MS analysis (reference value: 100%). The following applies: read-out: Stability. Type of data set: ADME. A digest of the protocol:
as §3

In data set [16] the test system is UGT. The experiment in a line: Microsomal stability in mouse liver microsomes assessed as UGT-mediated metabolism by measuring compound remaining at 5 uM and measured for 60 mins in presence of UDPGA by UPLC-MS/MS analysis (reference value: 100%). Type of data set: ADME. The following applies: read-out: Stability. A digest of the protocol:
as §3

Usually pIC50 stands for the IC50 on a negative log10 scale, so that one unit is a factor of ten. Low readings indicate a high IC50, high ones a low IC50. One may read the MIC90 as an inhibitory concentration at the 90% level, which refers to growth in some studies and to a panel of isolates in others. A word on the CC50: it is the concentration giving 50% cytotoxicity.

Consider `C[C@H]1c2cccc(O)c2C(=O)C2=C(O)[C@]3(O)C(=O)C(C(N)=O)=C(O)[C@@H](N(C)C)[C@@H]3[C@@H](O)[C@@H]21` [DOXYCYCLINE], for which the negative-log IC50 (pIC50) in the data set with Staphylococcus aureus was above 6.60; in the data set with Streptococcus pneumoniae, below 6.60.

Take `CN[C@H](CC(C)C)C(=O)N[C@H]1C(=O)N[C@@H](CC(N)=O)C(=O)N[C@H]2C(=O)N[C@H]3C(=O)N[C@H](C(=O)N[C@H](C(=O)O)c4cc(O)cc(O)c4-c4cc3ccc4O)[C@H](O)c3ccc(c(Cl)c3)Oc3cc2cc(c3O[C@@H]2O[C@H](CO)[C@@H](O)[C@H](O)[C@H]2O[C@H]2C[C@](C)(N)[C@H](O)[C@H](C)O2)Oc2ccc(cc2Cl)[C@H]1O` [VANCOMYCIN]: the pIC50 in the data set with Enterococcus faecium is below 6.30.

With `O=C1C2=C(C(=O)c3c1cnc1ccc(F)cc31)C1CCC2C1` (stereo not given), the negative logarithm of the IC50 (pIC50) with Escherichia coli is below 4.19; with Pseudomonas aeruginosa, below 4.19; in the data set with Klebsiella pneumoniae, below 4.19; in the data set on Enterococcus faecium, below 4.19; in the data set on Staphylococcus aureus, below 4.19; in the data set with Streptococcus pneumoniae, 4.19 to 4.49. Besides, the pIC50 in data set [1] was 5.10 to 5.40; in data set [2] it was 5.16; in the data set with Mycobacterium marinum it was 5.30; in data set [4], 6.62. The MIC90 in data set [2] was 57.3 µM (≈ 16.8 µg/mL). In addition, the CC50 at 24 h in data set [3] was above 128 µM. Further, the remaining at 0.25 h, 5 µM came to 100% on CYP450 [5], 92% on UGT [8], 100% in the data set on CYP450 [11] and 96% in the data set with UGT [14]. Moreover, the remaining at 0.5 h, 5 µM on CYP450 [6] stood at 100%; at UGT [9], 79%; in the data set with CYP450 [12] it was 100%; in the data set with UGT [15], 92%. The remaining at 1 h, 5 µM on CYP450 [7] was 100%; at UGT [10], 64%; in the data set with CYP450 [13], 100%; with UGT [16], 72%.

For `COc1c(N2C[C@@H]3CCCN[C@@H]3C2)c(F)cc2c(=O)c(C(=O)O)cn(C3CC3)c12` [MOXIFLOXACIN], the negative-log IC50 (pIC50) is 6.85 with Mycobacterium marinum and 6.72 in data set [4].

As to `O=C(O)Cc1ccccc1Nc1c(Cl)cccc1Cl` [DICLOFENAC], the results for the remaining at 0.25 h, 5 µM at CYP450 [5] and on UGT [8] were 45% and 22%, respectively. Also, the remaining at 0.5 h, 5 µM on CYP450 [6] came out at 23%; on UGT [9], 16%. The remaining at 1 h, 5 µM is 5% at CYP450 [7] and 13% on UGT [10].
